# An excerpt weighted towards active compounds, which were near 3.2% of everything screened.
# rCAG binder: r(CAG) repeat RNA binding | TO-PRO-1 dye displacement fluorescence | inhibition, % at 3 µM | hit rate 1.3% among 370,000;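 active means inhibition above the plate cutoff, the mean of all test compounds on that plate plus 3 SD, cut at about 35% in these data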;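 further: 0% = DMSO alone and 100% = 100 µM mitoxantrone as full dye displacement; higher means more dye released from RNA so lower well fluorescence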
# HTRA1 inh: blocks human HTRA1 serine peptidase; Q92743; recombinant HTRA1, FP-rhodamine activity-based probe, fluorescence polarization; inhibition, % at 5.96 µM; hit rate 0.5% among 340,000; AID 504803; in the data active means inhibition above about 36%;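 further: 0% = enzyme with DMSO and 100% = wells lacking enzyme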
# Target sequence (Q92743 whole entry, looked up): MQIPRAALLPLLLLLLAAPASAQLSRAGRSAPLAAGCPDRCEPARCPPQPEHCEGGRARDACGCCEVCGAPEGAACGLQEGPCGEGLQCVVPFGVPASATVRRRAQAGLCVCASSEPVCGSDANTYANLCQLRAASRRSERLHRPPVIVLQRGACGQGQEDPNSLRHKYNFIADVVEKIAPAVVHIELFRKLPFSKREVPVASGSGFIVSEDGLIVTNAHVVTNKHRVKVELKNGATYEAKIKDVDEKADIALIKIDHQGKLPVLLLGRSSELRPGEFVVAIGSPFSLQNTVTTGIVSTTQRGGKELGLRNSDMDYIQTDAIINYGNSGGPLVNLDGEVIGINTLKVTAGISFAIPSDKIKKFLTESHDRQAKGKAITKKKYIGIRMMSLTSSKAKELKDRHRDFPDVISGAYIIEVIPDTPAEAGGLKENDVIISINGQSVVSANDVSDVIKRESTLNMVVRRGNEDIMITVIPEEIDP
# LEDGF integ inh: blocks HIV-1 LEDGF/p75-dependent DNA integration; TR-FRET IN-LEDGF/p75 DNA integration, Eu/Cy5; inhibition, % at 3.7 µM; hit rate 0.64% among 370,000; AID 743269;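 active means inhibition above the screen-wide mean plus 3 SD, cut at about 13% in these data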;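 further: signal is the Cy5 over europium emission ratio at 671 and 618 nm; 0% = plate median of compound wells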
# PRMT1 inh: blocks human protein arginine methyltransferase 1. Q99873. recombinant PRMT1, activity-based probe fluorescence polarization. inhibition, % at 2.79 µM. hit rate 1.3% among 370,000;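 active means inhibition above about 21% made by adding two undisclosed values, limit read from the data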
# DAGLB inhibitor: blocks human DAGLB lipase activity | Q8NCG7 | HEK293T DAGLB membrane lysate, EnzChek fluorogenic substrate | inhibition, % at 5.17 µM | hit rate 0.059% among 340,000 | AID 504411; in the data active means inhibition above about 34%;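 further: 0% = enzyme with vehicle and 100% = wells lacking enzyme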
# mABHD4 FP: ABHD4 (mouse) inhibition, primary FP screen | Q8VD66 | purified mABHD4, FP-Rh probe fluorescence polarization | inhibition, % at 8.92 µM | hit rate 0.54% among 370,000 | AID 720543;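 active means inhibition exceeding the mean over every tested compound plus 3 SD, cut at about 30% in these data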;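 further: 0% = plate median of compound wells and 100% = S159A mutant with DMSO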
#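 System: mouse ABHD4 enzyme, wild type / Medium: HEPES pH 7.0, NaCl, Pluronic buffer / Reagent: FP-Rh activity-based fluorescent probe / Control set: S159A mutant high control, sample median low control / Detection: fluorescence polarization with parallel and perpendicular emission, 525/598 nm / Schedule: 45 min + 60 min at 25 °C / Compound dosing: 8.92 µM, single dose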
# mABHD4 conf: confirmation of mouse ABHD4 inhibitors; shares compounds with mABHD4 FP; purified mABHD4, FP-Rh probe fluorescence polarization; inhibition, % at 8.92 µM; hit rate 55% among 1,800;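 active means mean inhibition across replicates above the hit cutoff set in the primary screen, cut at about 30% in these data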;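 further: 0% = wild-type ABHD4 with DMSO and 100% = catalytically dead S159A mutant with DMSO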
# IN multimer act: counter-screen for LEDGF/p75 integration inhibitors: HIV-1 integrase multimerization activators; shares compounds with LEDGF integ inh; TR-FRET HIV-1 integrase multimerization, biochemical; activation, % at 7.7 µM; hit rate 17% among 2,000; in the data active means activation above about 8.9%
# TR-FRET interf: counter-screen for LEDGF/p75 integration inhibitors: TR-FRET optical interference; shares compounds with LEDGF integ inh; TR-FRET optical interference counterscreen, HIV-1 IN multimerization; inhibition, % at 7.7 µM; 2,000 tested, under 10 active;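 active means inhibition above the mean over all tested compounds plus 3 SD, which no compound reached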;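 further: 0% = integrase with antibodies and DMSO and 100% = antibodies without integrase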
# IN-LEDGF confirm: confirmation of HIV-1 LEDGF/p75-dependent integration inhibitors. shares compounds with LEDGF integ inh. TR-FRET LEDGF/p75-dependent HIV-1 integration, biochemical. inhibition, % at 3.7 µM. hit rate 36% among 2,000. AID 1053136; in the data active means inhibition above about 14%
# * hit, by the source's call; x = not tested or not shown.
SMILES,rCAG binder,HTRA1 inh,LEDGF integ inh,PRMT1 inh,DAGLB inhibitor,mABHD4 FP,mABHD4 conf,IN multimer act,TR-FRET interf,IN-LEDGF confirm
O=C(O)c1cc(O)c2c(c1)C(=O)c1cc(O)cc(O)c1C2=O,18.8,15.3,20.2*,11.5,3.8,60.9*,41.7*,44.1*,-157.0,24.6*
O=C(O)C(=Cc1ccncc1)c1cccc2ccccc12,1.8,-0.6,2.0,-1.8,-0.7,3.7,x,x,x,x
CS(=O)(=O)N1CCN(C(=O)c2ccc(Br)s2)CC1,1.3,3.6,-0.5,-3.5,0.3,-5.5,x,x,x,x
COc1ccccc1N(CC(=O)Nc1cccc(C(F)(F)F)c1)S(C)(=O)=O,-3.6,-8.4,-4.4,-0.4,-2.5,-5.8,x,x,x,x
Nc1ccc2cc3ccc(N)cc3nc2c1,-77.5,x,43.8*,148.3*,x,32.0*,28.0,32.8*,-165.4,73.7*
O=C(NC(=S)Nc1ccc(N2CCOCC2)c(Cl)c1)c1cncc(Br)c1,0.4,-7.0,1.2,-2.6,-5.1,-0.7,x,x,x,x
Cc1ccc(S(=O)(=O)NC(=O)NCc2ccco2)cc1,2.6,6.2,-3.3,4.7,1.5,-7.8,x,x,x,x
Cc1cc2c(NC(=O)Nc3ccc(C(F)(F)F)cc3)cccc2nn1,21.6,34.9,29.9*,-0.6,-0.4,109.4*,-101.4,7.8,-27.9,6.0
Cc1cc(C)cc(-c2c(C(=O)c3ccccc3)[nH]c(N)c2C(=O)NCCc2c[nH]c3ccccc23)c1,x,x,3.9,-3.9,x,28.7,x,x,x,x
NN1C(=O)/C(=C\c2ccco2)SC1=S,24.8,x,54.7*,43.2*,x,41.5*,0.8,3.3,-16.6,10.4
C=C(C)C(=O)Oc1ccc(N=Nc2ccc(C)cc2)ccc1=O,27.8,x,17.7*,8.3,x,50.4*,59.2*,31.1*,-156.9,26.1*
O=C1N(Cc2cccnc2)C[C@@H]2C[C@@H](c3ccc(-c4ccccc4)cc3)N3CCC[C@@]123,-0.1,-15.3,-6.0,-0.7,-1.3,-6.7,x,x,x,x
CN(C)c1ccc(C=Nc2ccc(N(C)C)cc2)cc1,14.4,34.7,34.6*,21.9*,7.3,37.4*,22.1,6.8,-33.9,6.6
Cc1[nH]c(=O)c(C#N)c2c1COC(C)(C)C2,x,-1.2,x,x,3.2,x,x,x,x,x
CC(=O)c1sc2nc(-c3ccco3)ccc2c1N,34.5,x,59.1*,51.6*,x,30.8*,12.2,8.3,-29.3,3.8
O=C1C(=Cc2ccco2)C(=O)c2ccccc21,30.4,25.4,14.5*,34.8*,12.1,35.0*,27.6,-1.8,8.8,11.1
N#C/C(=C\c1ccccc1)C(=O)N(c1ccccn1)C1CCCCC1,-3.6,2.5,-1.4,-0.7,1.2,7.7,x,x,x,x
N#CC1(NC(=O)COC(=O)c2ccc(-c3ccc(O)cc3)cc2)CCCCC1,3.1,-19.7,1.6,0.5,-1.1,-6.4,x,x,x,x
O=C(CSc1nc2ccccc2o1)c1cc2ccccc2oc1=O,34.2,-4.1,-0.4,9.7,4.2,19.4,x,x,x,x
O=C(O)C1Nc2c(O)cccc2C2C=CCC12 (configuration not stated),82.5*,50.1*,70.4*,19.1,10.0,43.5*,47.2*,8.9*,-30.5,77.0*
CC(C)C(=O)Nc1ccc(C(=O)NN2C(=O)c3ccccc3C2=O)cc1,3.9,5.2,-2.7,1.3,-3.1,2.5,x,x,x,x
COc1cccc(=O)c2c(C)n(-c3ccc(C(=O)O)cc3)c(C)c12,5.3,11.1,17.4*,8.5,-0.3,30.2*,16.5,4.1,-14.4,22.9*
Cc1ccc(/C=C2\SC(=S)N(C3CCS(=O)(=O)C3)C2=O)o1 (configuration not stated),23.5,14.0,23.6*,20.9,0.6,34.3*,-6.5,1.3,-6.6,6.3
Cc1cc2c(c(=O)o1)C(c1ccc([N+](=O)[O-])o1)C(C#N)=C(N)O2 (configuration not stated),-3.1,x,15.0*,5.9,x,32.1*,-10.9,4.2,-20.9,8.9
NS(=O)(=O)c1ccc(NC2=CC(=O)C(=O)c3ccccc32)cc1,18.1,14.4,31.9*,15.8,4.2,30.6*,8.9,6.4,-22.5,61.6*
SMILES,rCAG binder,HTRA1 inh,LEDGF integ inh,PRMT1 inh,DAGLB inhibitor,mABHD4 FP,mABHD4 conf,IN multimer act,TR-FRET interf,IN-LEDGF confirm
CCC1=NN(C(=O)c2ccccc2[N+](=O)[O-])C(O)(c2ccccc2)C1 (configuration not stated),1.0,5.0,0.3,-1.1,0.4,8.8,x,x,x,x
CCc1c(-c2ccc(OC)cc2)ncn1CCc1ccccc1OC,0.9,x,2.9,-0.9,x,8.1,x,x,x,x
CC1(C)Oc2cc(N)c([N+](=O)[O-])cc2O1,2.5,7.2,45.2*,14.6,-1.4,41.2*,-10.9,0.3,-1.4,-5.5
Cc1ccc(NC2=CC(=O)C(=O)c3ccccc32)cc1,5.5,8.6,22.9*,1.3,5.0,37.8*,21.7,9.0*,-31.9,39.5*
CSc1nnc(-c2ccco2)c(-c2ccco2)n1,22.6,20.2,27.3*,59.3*,0.2,39.9*,46.2*,5.1,-25.6,45.3*
COc1ccccc1CNC(=O)CS(=O)(=O)c1ccc(C)cc1,0.1,-1.2,-0.8,1.8,-2.0,2.6,x,x,x,x
Cc1ccc(Cl)cc1-c1cc(C(=O)NCC2CCCCC2)[nH]n1,3.3,x,0.1,-0.8,x,-6.6,x,x,x,x
CN(C(=S)Nc1cccnc1)c1ccc(O)cc1,8.2,21.5,29.2*,32.6*,3.0,47.1*,7.4,0.8,-2.9,7.1
O=C(COc1ccc(Br)cc1)Nc1ccc(S(=O)(=O)Nc2ccccn2)cc1,12.8,-12.1,0.1,-0.6,0.5,-6.8,x,x,x,x
O=[N+]([O-])c1ccc(N=NNc2ccccc2)cc1,x,15.9,x,x,3.3,x,x,x,x,x
O=C1C[C@@H](O)[C@H](O)c2cccc(O)c21,5.5,x,17.9*,10.8,x,34.7*,19.1,-0.9,4.8,9.3
c1cc2c(cc1CNc1ccc(N3CCOCC3)cc1)OCO2,8.1,29.8,15.7*,5.2,7.6,29.6*,-14.8,4.8,-24.3,-15.8
C[C@H](NC(=O)c1nc[nH]c1C(=O)NCCCCCN)C(=O)OC(C)(C)C,-0.3,-1.3,-1.8,-2.0,0.5,-0.8,x,x,x,x
COc1cc(C)nc(N2CCCC(C(=O)Nc3cc(Cl)ccc3OC)C2)n1 (configuration not stated),-1.1,-2.1,-2.2,1.2,-3.1,-2.4,x,x,x,x
O=C(/C=C/c1ccco1)NC(=S)Nc1ccc(N2CCCC2)cc1,23.2,24.6,18.4*,25.5*,7.0,37.3*,8.9,4.2,-21.0,-1.4

# Screening data deposited in PubChem BioAssay by The Scripps Research Institute Molecular Screening Center.
